Tests used:
[1] = target: T1, C-C chemokine receptor type 1 (Homo sapiens) (UniProt P32246); test: Antagonist activity at CCR1 in human THP1 cells assessed as inhibition of CCL3-induced chemotaxis after 2 hrs by microtiter format trans-well migration assay; assay type: functional, cell-based; conditions: THP-1
T1 sequence (whole entry): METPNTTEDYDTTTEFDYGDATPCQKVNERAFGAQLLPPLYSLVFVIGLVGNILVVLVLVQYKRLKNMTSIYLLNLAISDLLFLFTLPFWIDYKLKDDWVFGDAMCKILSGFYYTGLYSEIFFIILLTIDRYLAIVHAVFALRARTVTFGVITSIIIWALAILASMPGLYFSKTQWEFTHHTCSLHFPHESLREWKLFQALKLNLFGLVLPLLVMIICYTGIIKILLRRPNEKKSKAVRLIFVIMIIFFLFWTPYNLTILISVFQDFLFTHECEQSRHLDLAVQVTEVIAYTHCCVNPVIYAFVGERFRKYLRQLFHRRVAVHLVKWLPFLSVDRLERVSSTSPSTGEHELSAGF
Outline: (§1)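 Microtiter trans-well migration assay in Gey's balanced salt solution with 1 mg/mL endotoxin-free BSA, no fetal calf serum. Migration ran 2 h at 37 °C. Compounds dissolved in DMSO and added to both top and bottom compartments, final DMSO 1%.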

[2] = Antagonist activity at Interleukin-8 receptor in human PMNC assessed as inhibition of CXCL8-induced chemotaxis after 2 hrs by microtiter format trans-well migration assay; assay type: functional; conditions: read-out: ED50 (the source's name); outline: as §1
[3] = target: C-C chemokine receptor type 2 (Homo sapiens) (UniProt P41597); test: Antagonist activity at CCR2 in human THP1 cells assessed as inhibition of CCL2-induced chemotaxis at 0.1 nM after 2 hrs by microtiter format trans-well migration assay; assay type: functional, cell-based; conditions: THP-1; outline: as §1
Chain of C-C chemokine receptor type 2 (Homo sapiens) (P41597 whole entry, looked up): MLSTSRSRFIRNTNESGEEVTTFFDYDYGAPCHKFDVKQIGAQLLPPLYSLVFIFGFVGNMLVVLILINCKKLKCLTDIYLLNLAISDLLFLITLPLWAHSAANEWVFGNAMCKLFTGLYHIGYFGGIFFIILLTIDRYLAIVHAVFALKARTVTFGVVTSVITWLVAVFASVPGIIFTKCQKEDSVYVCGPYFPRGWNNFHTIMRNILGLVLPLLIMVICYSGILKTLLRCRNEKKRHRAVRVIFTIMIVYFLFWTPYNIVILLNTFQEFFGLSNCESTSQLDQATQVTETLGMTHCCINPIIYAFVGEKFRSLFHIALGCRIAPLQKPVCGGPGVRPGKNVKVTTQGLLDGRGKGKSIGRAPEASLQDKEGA

[4] = Clearance in Sprague-Dawley rat at 1 mg/kg, iv administered as single dose; assay type: ADME, organism-based; set-up: dose 1 mg/kg, route intravenous; conditions: in vivo
Outline: (§2)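 Male Sprague-Dawley rats, three per compound, receive a single intravenous dose in 5% DMSO in 0.9% saline. Food and water are given ad libitum. Plasma is taken at 5, 15, 30, 60, 120, 180, 240 and 480 min. Drug is measured by LC/MS/MS after extraction with 0.1% formic acid in acetonitrile. The curve is back-extrapolated to time zero assuming an initial volume of 0.26 L/kg.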

[5] = Half life in Sprague-Dawley rat at 1 mg/kg, iv administered as single dose; assay type: ADME, organism-based; set-up: dose 1 mg/kg, route intravenous; conditions: in vivo; outline: as §2
[6] = target: C-C chemokine receptor type 5 (Homo sapiens) (UniProt P51681); test: Antagonist activity at CCR5 in human THP1 cells assessed as inhibition of CCL5-induced chemotaxis at 1000 nM after 2 hrs by microtiter format trans-well migration assay; assay type: functional, cell-based; conditions: THP-1; outline: as §1
Chain of C-C chemokine receptor type 5 (Homo sapiens) (P51681 whole entry, looked up): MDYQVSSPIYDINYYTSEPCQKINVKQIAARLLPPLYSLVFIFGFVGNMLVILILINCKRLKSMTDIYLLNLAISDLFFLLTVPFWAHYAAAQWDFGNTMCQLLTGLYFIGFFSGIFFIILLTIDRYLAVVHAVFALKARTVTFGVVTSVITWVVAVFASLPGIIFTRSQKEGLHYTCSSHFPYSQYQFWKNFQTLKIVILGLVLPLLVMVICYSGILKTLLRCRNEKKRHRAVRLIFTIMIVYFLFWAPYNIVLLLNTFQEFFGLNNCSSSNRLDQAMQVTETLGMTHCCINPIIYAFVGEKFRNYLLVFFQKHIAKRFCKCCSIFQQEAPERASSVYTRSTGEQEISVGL

THP-1 [7] = test: Cytotoxicity against human THP1 cells up to 100 uM by trypan blue exclusion assay; assay type: cell-based
Mus musculus [8] = test: Antiinflammatory activity in mouse assessed as inhibition of LPS-induced TNFalpha upregulation at 0.075 ug, sc measured 2 hrs after LPS challenge; assay type: functional
Outline: (§3)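 Murine sublethal endotoxemia: LPS given intraperitoneally, with serum TNF-α measured 2 h after the LPS injection as the end point. Compound was given subcutaneously or orally. Vehicle was 0.6% DMSO and 1% carboxymethylcellulose (final concentrations) in sterile water. Effect is reported as % relative to control.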

THP-1 [9] = test: Endogenous chemoattractant activity at human THP1 cells assessed as cell migration at 0.1 nM after 2 hrs by microtiter format trans-well migration assay; assay type: functional
[10] = target: C-X-C chemokine receptor type 4 (Homo sapiens) (UniProt P61073); test: Antagonist activity at CXCR4 in human THP1 cells assessed as inhibition of CXCL12-induced chemotaxis at 0.1 nM after 2 hrs by microtiter format trans-well migration assay; assay type: functional, cell-based; conditions: THP-1; outline: as §1
Chain of C-X-C chemokine receptor type 4 (Homo sapiens) (P61073 whole entry): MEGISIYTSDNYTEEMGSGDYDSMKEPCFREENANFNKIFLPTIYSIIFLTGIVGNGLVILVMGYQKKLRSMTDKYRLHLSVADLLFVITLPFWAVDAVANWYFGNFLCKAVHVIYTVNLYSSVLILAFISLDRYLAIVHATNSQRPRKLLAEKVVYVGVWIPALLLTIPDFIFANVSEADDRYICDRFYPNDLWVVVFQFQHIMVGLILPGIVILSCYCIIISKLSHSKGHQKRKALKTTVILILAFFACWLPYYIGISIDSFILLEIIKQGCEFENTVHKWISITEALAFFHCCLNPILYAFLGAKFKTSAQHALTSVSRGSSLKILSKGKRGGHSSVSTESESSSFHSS

THP-1 [11] = test: Endogenous chemoattractant activity at human THP1 cells assessed as cell migration at 1000 uM after 2 hrs by microtiter format trans-well migration assay; assay type: functional
[12] = target: T2, C5a anaphylatoxin chemotactic receptor 1 (Homo sapiens) (UniProt P21730); test: Antagonist activity at C5a receptor in human PMNC assessed as inhibition of C5a-induced chemotaxis at 0.1 nM after 2 hrs by microtiter format trans-well migration assay; assay type: functional; outline: as §1
T2 sequence (whole entry): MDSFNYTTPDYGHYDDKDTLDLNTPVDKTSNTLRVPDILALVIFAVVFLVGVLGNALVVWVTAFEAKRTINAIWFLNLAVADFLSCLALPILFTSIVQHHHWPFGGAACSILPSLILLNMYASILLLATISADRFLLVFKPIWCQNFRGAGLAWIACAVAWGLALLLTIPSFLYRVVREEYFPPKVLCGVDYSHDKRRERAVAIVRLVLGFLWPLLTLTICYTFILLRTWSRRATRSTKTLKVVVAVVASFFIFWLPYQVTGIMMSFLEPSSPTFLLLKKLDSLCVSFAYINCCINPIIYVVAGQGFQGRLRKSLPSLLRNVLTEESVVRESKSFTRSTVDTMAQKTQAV

[13] = target: C-C chemokine receptor type 2 (Homo sapiens) (UniProt P41597); test: Antagonist activity at CCR2 in human THP1 cells assessed as inhibition of CCL2-induced chemotaxis after 2 hrs by microtiter format trans-well migration assay; assay type: functional, cell-based; conditions: THP-1; outline: as §1
[14] = Antagonist activity at Interleukin-8 receptor in human PMNC assessed as inhibition of CXCL8-induced chemotaxis at 1 nM after 2 hrs by microtiter format trans-well migration assay; assay type: functional; outline: as §1
[15] = target: C-X-C chemokine receptor type 4 (Homo sapiens) (UniProt P61073); test: Antagonist activity at CXCR4 in human THP1 cells assessed as inhibition of CXCL12-induced chemotaxis after 2 hrs by microtiter format trans-well migration assay; assay type: functional, cell-based; conditions: THP-1; outline: as §1
THP-1 [16] = test: Toxicity in human THP1 cells assessed as change in cell size at 1000 nM by forward scatter flow cytometry relative to control; assay type: cell-based; conditions: thp-1, 1 µM
THP-1 [17] = test: Endogenous chemoattractant activity at human THP1 cells assessed as cell migration at 0.001 nM after 2 hrs by microtiter format trans-well migration assay; assay type: functional
[18] = target: T2, C5a anaphylatoxin chemotactic receptor 1 (Homo sapiens); test: Antagonist activity at C5a receptor in human PMNC assessed as inhibition of C5a-induced chemotaxis at 0.01 nM after 2 hrs by microtiter format trans-well migration assay; assay type: functional; outline: as §1
Mus musculus [19] = test: Antiinflammatory activity in mouse assessed as inhibition of LPS-induced TNFalpha upregulation at 0.0025 mg, po measured 2 hrs after LPS challenge; assay type: functional; outline: as §3
[20] = target: C-X-C chemokine receptor type 4 (Homo sapiens) (UniProt P61073); test: Antagonist activity at CXCR4 in human THP1 cells assessed as inhibition of CXCL12-induced chemotaxis at 100 nM after 2 hrs by microtiter format trans-well migration assay; assay type: functional, cell-based; conditions: THP-1; outline: as §1
[21] = target: C-C chemokine receptor type 5 (Homo sapiens) (UniProt P51681); test: Antagonist activity at CCR5 in human THP1 cells assessed as inhibition of CCL5-induced chemotaxis at 10 nM after 2 hrs by microtiter format trans-well migration assay; assay type: functional, cell-based; conditions: THP-1; outline: as §1
THP-1 [22] = test: Endogenous chemoattractant activity at human THP1 cells assessed as cell migration at 0.01 nM after 2 hrs by microtiter format trans-well migration assay; assay type: functional
Mus musculus [23] = test: Antiinflammatory activity in mouse assessed as inhibition of LPS-induced TNFalpha upregulation at 0.0075 mg, po measured 2 hrs after LPS challenge; assay type: functional; outline: as §3
[24] = target: C-X-C chemokine receptor type 4 (Homo sapiens) (UniProt P61073); test: Antagonist activity at CXCR4 in human THP1 cells assessed as inhibition of CXCL12-induced chemotaxis at 1000 nM after 2 hrs by microtiter format trans-well migration assay; assay type: functional, cell-based; conditions: THP-1; outline: as §1
[25] = Antagonist activity at Interleukin-8 receptor in human PMNC assessed as inhibition of CXCL8-induced chemotaxis at 0.01 nM after 2 hrs by microtiter format trans-well migration assay; assay type: functional; outline: as §1

CCCCCCCCCCC(C)(C)C(=O)N[C@H]1CCCCNC1=O
ED50 [1]: 150 pM | EC50 [2]: 300 pM | inhibition [3]: 53.5% | clearance [4]: 40 mL/min/kg | half-life [5]: 46 min | inhibition [6]: 100% | Activity (THP-1 [7]): Non-toxic | inhibition (INH) (Mus musculus [8]): 65% | Activity (THP-1 [9]): 2556% | inhibition [10]: 13% | Activity (THP-1 [11]): 1602% | inhibition [12]: 26.5% | ED50 [13]: 90 pM | inhibition at 0.001 µM [14]: 71% | ED50 [15]: 1000 pM | fold change (FC) (THP-1 [16]): 1.05 | Activity (THP-1 [17]): 4282% | inhibition [18]: 20% | inhibition (INH) (Mus musculus [19]): 0% | inhibition [20]: 111% | inhibition [21]: 102% | Activity (THP-1 [22]): 5337% | inhibition (INH) (Mus musculus [23]): 12% | inhibition [24]: 112% | inhibition at 10 pM [25]: -12%
